Data: ChEMBL document CHEMBL1152560, “Substituted 2-arylbenzothiazoles as kinase inhibitors: hit-to-lead optimization” (Bioorg Med Chem, 2009)

How the values were obtained:
[1] = molecular target: T1, Aurora kinase A (Homo sapiens) (UniProt O14965); test: Residual activity of Aurora-A at 10 uM by microplate scintillation counting
T1 sequence (whole entry): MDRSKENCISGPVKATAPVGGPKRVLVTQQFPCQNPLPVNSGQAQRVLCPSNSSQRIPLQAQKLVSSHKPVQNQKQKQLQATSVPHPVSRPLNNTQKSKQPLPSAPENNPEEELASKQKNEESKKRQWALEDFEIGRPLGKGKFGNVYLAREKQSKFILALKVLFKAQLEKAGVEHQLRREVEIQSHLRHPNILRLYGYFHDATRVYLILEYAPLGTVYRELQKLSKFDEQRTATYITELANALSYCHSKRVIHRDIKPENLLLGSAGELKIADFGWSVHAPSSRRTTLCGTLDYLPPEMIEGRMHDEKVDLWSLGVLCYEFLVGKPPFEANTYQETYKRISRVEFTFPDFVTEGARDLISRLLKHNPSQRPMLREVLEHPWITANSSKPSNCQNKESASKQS

[2] = molecular target: T2, Serine/threonine-protein kinase D3 (Homo sapiens) (UniProt O94806); test: Residual activity of PKCnu at 1 uM by microplate scintillation counting
T2 sequence (whole entry): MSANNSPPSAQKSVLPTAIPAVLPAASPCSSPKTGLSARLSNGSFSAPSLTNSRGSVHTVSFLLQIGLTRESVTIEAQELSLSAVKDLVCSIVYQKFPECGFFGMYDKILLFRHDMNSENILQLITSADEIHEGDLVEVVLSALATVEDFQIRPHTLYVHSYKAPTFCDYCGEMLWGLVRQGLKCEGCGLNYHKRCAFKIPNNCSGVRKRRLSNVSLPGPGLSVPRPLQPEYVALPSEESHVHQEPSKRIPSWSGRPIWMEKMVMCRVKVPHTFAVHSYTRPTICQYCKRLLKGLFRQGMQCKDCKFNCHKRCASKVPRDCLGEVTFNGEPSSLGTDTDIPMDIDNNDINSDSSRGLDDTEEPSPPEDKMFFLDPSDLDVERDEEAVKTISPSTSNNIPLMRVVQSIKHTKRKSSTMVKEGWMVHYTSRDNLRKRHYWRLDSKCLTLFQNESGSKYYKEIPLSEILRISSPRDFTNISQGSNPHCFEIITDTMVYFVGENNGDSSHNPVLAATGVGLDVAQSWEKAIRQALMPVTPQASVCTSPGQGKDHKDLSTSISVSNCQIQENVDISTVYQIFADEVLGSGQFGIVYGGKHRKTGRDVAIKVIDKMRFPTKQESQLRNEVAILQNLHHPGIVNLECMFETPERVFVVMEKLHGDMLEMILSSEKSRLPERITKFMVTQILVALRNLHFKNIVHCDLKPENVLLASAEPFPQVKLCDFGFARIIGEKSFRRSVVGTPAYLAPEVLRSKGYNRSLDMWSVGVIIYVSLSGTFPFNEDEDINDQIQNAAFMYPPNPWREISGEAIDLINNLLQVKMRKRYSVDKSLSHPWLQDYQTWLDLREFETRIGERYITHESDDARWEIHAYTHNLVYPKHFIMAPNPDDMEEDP

[3] = molecular target: T3, Testis-specific serine/threonine-protein kinase 2 (Homo sapiens) (UniProt Q96PF2); test: Residual activity of TSK2 at 1 uM by microplate scintillation counting
T3 sequence (whole entry): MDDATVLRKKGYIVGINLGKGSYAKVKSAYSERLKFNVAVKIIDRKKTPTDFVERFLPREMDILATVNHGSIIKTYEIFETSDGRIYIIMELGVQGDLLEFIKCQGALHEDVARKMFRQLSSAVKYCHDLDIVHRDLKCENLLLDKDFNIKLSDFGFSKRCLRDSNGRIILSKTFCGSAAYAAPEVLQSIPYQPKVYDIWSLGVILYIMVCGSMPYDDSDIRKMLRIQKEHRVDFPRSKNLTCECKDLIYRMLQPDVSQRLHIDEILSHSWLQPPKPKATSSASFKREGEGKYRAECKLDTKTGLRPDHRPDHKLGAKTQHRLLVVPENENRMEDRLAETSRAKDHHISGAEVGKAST

[4] = molecular target: Cyclin-dependent kinase 4/cyclin D1 (Homo sapiens) (UniProt P11802+P24385); test: Residual activity of CDK4/Cyclin D1 at 0.1 uM by microplate scintillation counting; format: protein-complex assay
[5] = test system: Mast/stem cell growth factor receptor Kit (Homo sapiens), P10721 [T670I]; test: Residual activity of KIT T670I mutant at 1 uM by microplate scintillation counting
Mast/stem cell growth factor receptor Kit (Homo sapiens), P10721 [T670I], sequence (P10721 whole entry T670I): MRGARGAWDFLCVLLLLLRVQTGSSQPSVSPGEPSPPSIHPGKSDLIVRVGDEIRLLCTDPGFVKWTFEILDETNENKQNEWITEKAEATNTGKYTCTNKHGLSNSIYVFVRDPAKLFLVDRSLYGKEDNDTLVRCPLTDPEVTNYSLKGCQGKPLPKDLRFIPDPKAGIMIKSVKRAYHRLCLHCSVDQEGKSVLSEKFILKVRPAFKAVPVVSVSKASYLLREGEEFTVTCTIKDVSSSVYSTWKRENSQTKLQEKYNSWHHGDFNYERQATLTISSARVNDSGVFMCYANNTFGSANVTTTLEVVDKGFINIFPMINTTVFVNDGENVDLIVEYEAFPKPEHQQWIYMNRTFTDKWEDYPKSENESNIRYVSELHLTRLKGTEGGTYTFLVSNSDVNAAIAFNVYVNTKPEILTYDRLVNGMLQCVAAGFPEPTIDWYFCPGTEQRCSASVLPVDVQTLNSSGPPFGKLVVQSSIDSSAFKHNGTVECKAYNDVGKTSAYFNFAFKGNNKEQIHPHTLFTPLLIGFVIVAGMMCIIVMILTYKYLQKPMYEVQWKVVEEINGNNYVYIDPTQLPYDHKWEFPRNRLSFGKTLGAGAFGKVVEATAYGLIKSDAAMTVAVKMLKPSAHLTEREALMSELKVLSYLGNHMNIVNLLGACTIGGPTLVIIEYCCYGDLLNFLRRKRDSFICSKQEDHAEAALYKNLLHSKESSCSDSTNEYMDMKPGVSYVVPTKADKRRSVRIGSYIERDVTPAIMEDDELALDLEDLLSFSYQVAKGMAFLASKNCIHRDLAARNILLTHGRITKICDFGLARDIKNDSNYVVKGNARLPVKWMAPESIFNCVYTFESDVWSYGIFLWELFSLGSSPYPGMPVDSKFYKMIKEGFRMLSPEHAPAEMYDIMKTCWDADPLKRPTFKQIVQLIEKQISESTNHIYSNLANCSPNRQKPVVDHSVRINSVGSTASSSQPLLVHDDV

Aurora kinase B = Aurora kinase B (Homo sapiens, UniProt Q96GD4); test: Inhibition of Aurora-B by microplate scintillation counting
Aurora kinase B, sequence (Q96GD4 whole entry): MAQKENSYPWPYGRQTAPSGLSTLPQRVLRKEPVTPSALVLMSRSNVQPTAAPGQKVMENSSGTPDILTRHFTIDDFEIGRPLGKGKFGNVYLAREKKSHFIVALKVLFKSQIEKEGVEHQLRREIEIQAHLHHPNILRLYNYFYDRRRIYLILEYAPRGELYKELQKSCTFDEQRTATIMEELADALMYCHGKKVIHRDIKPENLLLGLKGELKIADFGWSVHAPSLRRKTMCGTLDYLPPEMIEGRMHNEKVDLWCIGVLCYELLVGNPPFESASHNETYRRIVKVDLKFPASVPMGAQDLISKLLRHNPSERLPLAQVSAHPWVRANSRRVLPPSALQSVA
Procedure, shortened: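 Substrates: tetra(LRRWSLG) for Aurora A/B; poly(Ala,Glu,Lys,Tyr)6:2:5:1 for PDGFRβ; poly(Glu,Tyr)4:1 for TIE2 and VEGFR2. Stopped with 2% H3PO4.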

[6] = molecular target: T4, Beta-adrenergic receptor kinase 1 (Homo sapiens) (UniProt P25098); test: Residual activity of GRK2 at 1 uM by microplate scintillation counting
T4 sequence (whole entry): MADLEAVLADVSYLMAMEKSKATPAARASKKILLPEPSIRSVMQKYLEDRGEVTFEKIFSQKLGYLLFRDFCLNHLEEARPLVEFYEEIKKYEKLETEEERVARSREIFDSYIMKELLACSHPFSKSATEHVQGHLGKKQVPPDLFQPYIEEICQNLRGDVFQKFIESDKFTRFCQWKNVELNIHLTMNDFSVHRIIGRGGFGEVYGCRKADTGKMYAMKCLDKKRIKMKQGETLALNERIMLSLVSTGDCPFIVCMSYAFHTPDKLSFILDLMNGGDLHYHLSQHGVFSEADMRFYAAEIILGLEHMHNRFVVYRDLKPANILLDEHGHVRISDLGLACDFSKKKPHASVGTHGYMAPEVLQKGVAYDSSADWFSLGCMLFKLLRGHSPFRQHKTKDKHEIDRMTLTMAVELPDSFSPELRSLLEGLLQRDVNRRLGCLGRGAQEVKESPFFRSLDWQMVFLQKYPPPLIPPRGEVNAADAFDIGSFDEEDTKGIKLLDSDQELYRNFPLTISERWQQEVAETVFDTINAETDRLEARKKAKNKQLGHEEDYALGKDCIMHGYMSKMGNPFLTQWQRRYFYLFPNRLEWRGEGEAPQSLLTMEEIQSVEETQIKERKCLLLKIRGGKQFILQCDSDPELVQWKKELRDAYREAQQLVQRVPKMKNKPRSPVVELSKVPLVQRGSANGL

| residual activity [1] | residual activity [2] | residual activity [3] | residual activity [4] | residual activity [5] | IC50 (Aurora kinase B) | residual activity [6] | SMILES |
| --- | --- | --- | --- | --- | --- | --- | --- |
| 4% | 87% | 108% | 98% | 73% | 162 nM | 97% | COc1cc2c(Oc3ccc(-c4nc5ccccc5s4)cc3)ncnc2cc1OCCCN1CCCC1 |
| 5% | 83% | 92% | 96% | 73% | 63 nM | 105% | COc1cc2c(Oc3ccc(-c4nc5ccccc5s4)cc3)ncnc2cc1OCCCN1CCN(C)CC1 |
| 4% | 88% | 98% | 98% | 65% | 130 nM | 85% | COc1cc2c(Oc3ccc(-c4nc5ccccc5s4)cc3F)ncnc2cc1OCCCN1CCN(C)CC1 |
